Compound activity: PubChem, several laboratories
Lmaj promast: Leishmania major promastigote growth inhibition; AID 1063; inhibition, % at 10 µM; Leishmania major promastigotes, resazurin fluorescence viability; actives 9% (n = 200,000); in the data active means inhibition above about 50%;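 further: promastigotes grown with compound for 44 hours at 28 °C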
PMI act hi M6P: PMI (human) activation, high substrate. P34949. coupled PMI enzyme assay, resazurin fluorescence, 20 min; active compounds read high; 1 = untreated enzyme, 0 = substrate-free blank. activation factor at 20 µM. actives 0.34% (n = 190,000). AID 1216;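 active means activation factor of 2 or more at 20 µM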
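assay system = human phosphomannose isomerase with PGI, G6PDH, diaphorase coupling enzymes | quantity = 15 ng/mL PMI | incubation = enzyme reaction with compound 20 min at room temperature | medium = HEPES pH 7.4 buffer with MgCl2 and Tween-20 | compound dosing = one concentration, 20 µM, in 1% DMSO | measured by = Diaphorase-driven resazurin-to-resorufin fluorescence, excitation 544, emission 590 nm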
WT yeast gro inh: growth inhibition of WT yeast, mitochondrial fusion screen; AID 1362; inhibition, % at 10 µM; actives 2.1% (n = 190,000); mitochondrial fusion phenotypic screen, WT strain; in the data active means inhibition above about 58%; tested in S. cerevisiae
Rad51 HR inh: blocks human Rad51 in homologous recombination; Q06609; hRad51 DNA strand exchange, fluorescence dequenching; AID 1385; actives 0.085% (n = 200,000); inhibition, % at 10 µM;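 active means inhibition above 40% at the single screening dose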;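 further: 0% = DMSO control wells and 100% = blanks with heterologous ssDNA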
Target sequence (Q06609 whole entry, looked up): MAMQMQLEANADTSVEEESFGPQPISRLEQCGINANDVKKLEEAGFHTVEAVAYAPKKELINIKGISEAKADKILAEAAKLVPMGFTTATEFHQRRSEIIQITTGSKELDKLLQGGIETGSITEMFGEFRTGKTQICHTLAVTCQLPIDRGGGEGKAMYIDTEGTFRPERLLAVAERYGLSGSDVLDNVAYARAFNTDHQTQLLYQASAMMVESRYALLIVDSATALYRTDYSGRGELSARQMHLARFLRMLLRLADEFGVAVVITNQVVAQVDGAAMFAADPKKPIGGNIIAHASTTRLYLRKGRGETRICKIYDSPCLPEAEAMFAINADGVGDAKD
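Material: Human Rad51 nucleoprotein filaments preassembled on unlabelled ssDNA | Also added: Labelled 47-mer dsDNA for strand exchange | Dosing: Single dose, 10 µM final compound | Schedule: 30-min compound preincubation and 15-min exchange, both room temperature | Technique: Fluorescence dequenching at 485/520 nm | Measure: Percent inhibition relative to plate controls and blanks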
PMI act: increases human mannose-6-phosphate isomerase activity; purified human PMI, coupled resazurin fluorescence, 20 min; active compounds read high; 1 = vehicle control, 0 substrate-free wells; AID 1214; actives 0.005% (n = 190,000); activation factor at 20 µM;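 active means activation factor of 2 or more at 20 µM, relative to plate controls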
Calpain2 inh: calpain II (pig) inhibition; actives 0.37% (n = 220,000); purified calpain II, fluorogenic peptide substrate, 30 min; AID 1236; inhibition, % at 16 µM;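 active means inhibition above about 50%, limit read from the data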
An asterisk follows results filed as active; i = inactive; nt = no result given. Hits are enriched below; roughly 9.8% of the tested compounds scored in any of these assays.

SMILES	Lmaj promast	PMI act hi M6P	WT yeast gro inh	Rad51 HR inh	PMI act	Calpain2 inh
O=[N+]([O-])c1ccc(N2CCN(S(=O)(=O)c3ccccc3[N+](=O)[O-])CC2)cc1NCc1cccnc1	68*	0.9	-10	20	1	-78
COC(=O)c1ccc(C)c(NC(=O)CN(c2ccc3c(c2)OCO3)S(C)(=O)=O)c1	7	1	1	2	0.9	15
CCOC(=O)N1CCC(NCCNC(=O)c2cccs2)CC1	88*	0.9	-7	0	0.9	-199
COc1ccc(NC(=S)N(Cc2cccnc2)Cc2ccco2)cc1	91*	0.9	-9	-2	1	2
O=C(COC(=O)c1ccc2[nH]c3c(c2c1)CCCC3)Nc1ccccc1Cl	7	1	8	nt	1	-43
COC(=O)C(Cc1ccccc1)NC(=O)c1cc(S(=O)(=O)N(C)C)ccc1Cl (stereo not drawn)	0	0.8	-21	3	1	-15
CCN1CCN(Cc2c(O)ccc3c(=O)c(-c4ccccc4OC)coc23)CC1	34	1	7	7	0.9	i
COc1ccccc1NC(=O)c1ccc([N+](=O)[O-])cc1[N+](=O)[O-]	85*	1	1	25	1.2	-9
CN(C)/C=N/c1cc(=O)[nH]c(=O)n1C	-7	0.9	23	1	0.9	21
CN(Cc1ccccc1)CC(O)COc1ccc(CNCCOc2cccnc2)cc1 (stereo not drawn)	84*	1	1	-15	1	9
N=c1sccn1CC(=O)Nc1cccc(Oc2ccccc2)c1	10	1	17	nt	1	12
COC(=O)c1ccc(=O)n(Cc2ccco2)c1	-3	1.1	-10	-1	1.1	-35
O=c1[nH]c(Nc2nc3ccccc3o2)nc2c1CCCC2	95*	0.9	29	-3	0.9	-31
Cc1noc(C)c1-c1nc(CS(=O)(=O)c2ccccc2)no1	nt	nt	nt	7	nt	6
COc1nc(-c2cnccn2)sc1C	-1	1.1	1	-2	1.1	-8
COCCN1C(=O)/C(=C/c2ccc(OCc3ccc(C(=O)O)cc3)c(OC)c2)SC1=Nc1ccccc1	-2	0.9	59*	nt	0.8	-8
CCC(C)c1ccc(OCCN2CCCC2)cc1 (stereo not drawn)	96*	1	26	-7	1	-7
CCOC(=O)c1ccc(Oc2nc(NC(C)(C)C)nc(N(C)C)n2)cc1	17	1	65*	3	1	7
Cc1ccc(NC(=S)NCCc2ccc(F)cc2)c(C)c1	10	1	40	1	0.9	10
Cc1ccc(-c2cc(-c3cccc(F)c3)n[nH]2)c(O)c1	24	1	56	-2	0.9	3
O=C(OCC(=O)N1CCN(c2ccccc2)CC1)c1cccc(Cl)c1	-2	1.1	-8	1	1.1	-2
Cc1nc2c(C)cccc2cc1C(=O)N/N=C/c1cccnc1	2	1	-19	-5	1.1	8
CC(C)Cn1c(=O)c(C(=O)N/N=C/c2cccc(F)c2)c(O)c2ccccc21	70*	1.1	19	-1	1	-23
N#Cc1nc(COc2cccc(Cl)c2)oc1N1CCN(c2ccccc2)CC1	-4	1	-11	-1	0.9	30
CCOC(=O)c1c(NC(=O)CSc2nnc(-c3ccccc3C)n2C)sc(C(C)=O)c1C	73*	1.1	-14	-4	1	-100
SMILES	Lmaj promast	PMI act hi M6P	WT yeast gro inh	Rad51 HR inh	PMI act	Calpain2 inh
Cc1ccc(SC(C)C(=O)Nc2ccncc2)cc1 (stereo not drawn)	93*	1	-8	-2	0.9	18
C=CCN(CC=C)c1nc2ccccc2nc1C(C#N)C(=O)OCCOC (stereo not drawn)	9	0.7	59*	-13	0.9	-222
Clc1cccc(CSC2=NCCCN2)c1	60*	1.1	0	-8	1.1	-11
Cc1occc(=O)c1OC(=O)Nc1ccc(Cl)c(Cl)c1	-2	1	80*	nt	1	23
O=C(CSc1ccc(-c2ccco2)nn1)NCc1ccc(F)cc1	28	0.9	8	-4	0.9	-17
CCCOc1ccc(OCCOCCN2CCc3ccccc3C2)cc1	97*	1.1	13	-1	1.1	-2
COC(=O)c1ccc(-n2c(C)cc(C(=O)CCl)c2C)cc1	101*	0.9	19	-4	0.9	-28
COc1cc(/C=N/NC(=O)CSc2n[nH]c(=O)[nH]c2=O)cc(OC)c1O	-6	0.8	-2	4	0.9	-16
CCOc1ccc2ncc(S(=O)(=O)c3ccccc3)c(N3CCC4(CC3)OCCO4)c2c1	86*	1.6	44	4	1.4	3
CCOc1ccccc1Nc1nnc(Cc2ccccc2Cl)c(=O)[nH]1	5	0.9	2	2	0.9	63*
Cc1cc(Oc2ccc3ccccc3c2)nc(SCC(=O)c2ccccc2)n1	93*	1.1	1	2	0.9	35
CCc1cccc(CC)c1NC(=S)NCCc1c(C)[nH]c2ccccc12	38	1	68*	nt	0.9	6
Cc1[nH]c2ccccc2c1C(O)CN1CCC2(CC1)OCCO2 (stereo not drawn)	nt	nt	nt	15	nt	-4
CNC(=O)c1ccc(CNC(=O)OCc2ccccc2)cc1	-4	1	5	-2	1	7
CCN(CC)CCNC(=S)Nc1ccc2nc3n(c(=O)c2c1)CCCCC3	3	1	-6	2	1.1	-33
CN(Cc1ccccc1)C(=O)c1ccccc1-c1ccccc1	13	1	12	-1	1	25
O=C(Nc1ccc(N2C(=O)CCC2=O)cc1Cl)c1cccs1	-5	1	-19	-2	1.1	-38
Cc1cc(C(=O)c2ccccc2)c(NC(=O)CN2CCOCC2)s1	32	1	-14	nt	0.8	-14
CCOC(=O)Cc1csc(NC(=O)c2c(O)c3ccccc3n(CC(C)C)c2=O)n1	79*	1	11	2	0.9	-376
CN(CCC#N)C(=O)CC1(Cc2ccccc2)CCOC(C)(C)C1 (stereo not drawn)	nt	nt	nt	8	nt	-13
CN(C)c1ccc(C(=S)N2CCOCC2)cc1Br	-6	2.6*	-4	4	1.9	2
O=C(CN1C(=O)NC2(CCCc3ccccc32)C1=O)Nc1cccc(S(=O)(=O)N2CCCCC2)c1 (stereo not drawn)	-4	0.9	-3	6	0.8	-34
O=C(COC(=O)Cc1c(Cl)cccc1Cl)Nc1ccccc1-c1ccccc1	18	0.9	81*	nt	0.9	26
C=CCc1cccc(CNc2nc3ccccc3n2C(C)C)c1O	48	0.9	70*	nt	0.9	3
Oc1cccc(C(O)CNCc2ccc(OCc3ccc(Cl)cc3Cl)cc2)c1 (stereo not drawn)	97*	1	88*	19	1.1	10
O=C(c1ccc(Cl)c(Cl)c1)N1CCC(O)(CN2CCOCC2)CC1	79*	1	-1	2	1	3
